Data set [1] can be described thus: Cytotoxicity in human CEM.SS T cells assessed as cell viability level at 1 uM. It counts as toxicity, cell-based. The conditions noted are these: time 7 day, read-out: Activity.
For data set [2], the target named is T1, Aberrant vpr protein (Human immunodeficiency virus 1) (UniProt Q77YF9).
T1 sequence (whole entry): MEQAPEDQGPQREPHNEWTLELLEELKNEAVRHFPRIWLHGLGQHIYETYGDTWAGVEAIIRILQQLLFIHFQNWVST
Put plainly: Modulation of HIV-1 Vpr-dependent enhancement of HIV-1 replication in human CEM.SS T cells assessed as effect on percentages of cell-associated HIV-1 DNA at 1 uM added starting 12 hrs before HIV-1 infection until 7 dpi. Format: cell-based. The conditions noted are these: time 7.0 day. The method, boiled down: (§1)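 CEM.SS cells held in drug from ~12 h before infection to 7 dpi, infected (1×10⁵ cells) with a DNase-treated, qPCR-normalized 1:1 mix of NL4-3 reporters HIV-1.mRFP.vpr.wt and HIV-1.RFP.vpr.Q8*, combined moi 0.006–0.02. Density was reset on 3 and 5 dpi, and only cultures with <5% RFP⁺ cells at 7 dpi were kept. Share of each virus DNA at 7 dpi came from SYBR qPCR of RFP/mRFP amplicons against plasmid standards; three biological replicates.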

The nature of data set [3]: Cytotoxicity in human CEM.SS T cells assessed as cell viability level at 200 nM. Format: toxicity, cell-based. As to conditions: time 7 day, read-out: Activity.
The target in data set [4] is T1, Aberrant vpr protein (Human immunodeficiency virus 1). Put plainly: Modulation of HIV-1 Vpr-dependent enhancement of HIV-1 replication in human CEM.SS T cells assessed as effect on percentages of cell-associated HIV-1 DNA at 200 nM added starting 12 hrs before HIV-1 infection until 7 dpi. It counts as cell-based. As to conditions: time 7.0 day. The procedure, abridged: as §1

A short description of data set [5]: Cytotoxicity in human CEM.SS T cells assessed as cell viability level at 3 uM. As to conditions: time 7 day, read-out: Activity. Format: toxicity, cell-based.
The target in data set [6] is T1, Aberrant vpr protein (Human immunodeficiency virus 1). Nature of the data set: Modulation of HIV-1 Vpr-dependent enhancement of HIV-1 replication in human CEM.SS T cells assessed as effect on percentages of cell-associated HIV-1 DNA at 3 uM added starting 12 hrs before HIV-1 infection until 7 dpi. As to conditions: time 7.0 day. It counts as cell-based. The method, boiled down:
as §1

The target is the same in data set [7]. Put plainly: Modulation of HIV-1 Vpr-dependent enhancement of HIV-1 replication in human CEM.SS T cells assessed as effect on percentages of cell-associated HIV-1 DNA at 10 uM added starting 12 hrs before HIV-1 infection until 7 dpi. Format: cell-based. The conditions noted are these: time 7.0 day. The method, boiled down: as §1
A short description of data set [8]: Cytotoxicity in human CEM.SS T cells assessed as cell viability level at 10 uM. It counts as toxicity, cell-based. The conditions noted are these: time 7 day, read-out: Activity.
Data set [9] addresses T1, Aberrant vpr protein (Human immunodeficiency virus 1). Nature of the data set: Modulation of HIV-1 Vpr-dependent enhancement of HIV-1 replication in human CEM.SS T cells assessed as effect on percentages of cell-associated HIV-1 DNA at 2 uM added starting 12 hrs before HIV-1 infection until 7 dpi. The conditions noted are these: time 7.0 day. It counts as cell-based. The procedure, abridged:
as §1

Data set [10] can be described thus: Cytotoxicity in human CEM.SS T cells assessed as cell viability level at 2 uM. It counts as toxicity, cell-based. The conditions noted are these: time 7 day, read-out: Activity.
Data set [11] addresses T1, Aberrant vpr protein (Human immunodeficiency virus 1). Put plainly: Modulation of HIV-1 Vpr-dependent enhancement of HIV-1 replication in human CEM.SS T cells assessed as effect on percentages of cell-associated HIV-1 DNA at 0.67 uM added starting 12 hrs before HIV-1 infection until 7 dpi. It counts as cell-based. As to conditions: time 7.0 day. The method, boiled down:
as §1

A short description of data set [12]: Cytotoxicity in human CEM.SS T cells assessed as cell viability level at 0.67 uM. As to conditions: time 7 day, read-out: Activity. Format: toxicity, cell-based.
Data set [13] addresses T1, Aberrant vpr protein (Human immunodeficiency virus 1). Put plainly: Modulation of HIV-1 Vpr-dependent enhancement of HIV-1 replication in human CEM.SS T cells assessed as effect on percentages of cell-associated HIV-1 DNA at 1 nM added starting 12 hrs before HIV-1 infection until 7 dpi. It counts as cell-based. The conditions noted are these: time 7.0 day. The method, boiled down:
as §1

The nature of data set [14]: Cytotoxicity in human CEM.SS T cells assessed as cell viability level at 1 nM. Format: toxicity, cell-based. The conditions noted are these: time 7 day, read-out: Activity.

Structures are written as SMILES. Active and inactive are the calls of the source. The calls are words filed in the database; no cut-off is given here.

For `COc1cc2c(NC3CCN(C(C)C)CC3)nc(C3CCCCC3)nc2cc1OCCCN1CCCC1`, the viability at 168 h, 1 µM in data set [1] is more than 80%. Also, the outcome in data set [2] was inactive.
As for `O=C(CCCCCCC(=O)Nc1ccccc1)NO` [VORINOSTAT], the viability at 168 h, 0.2 µM in data set [3] was more than 80%. The outcome in data set [4] was inactive.
On to `CC1=NN(c2ccc(C(=O)O)cc2)C(=O)/C1=C\c1ccc(-c2cc(C)c(C)cc2[N+](=O)[O-])o1`, for which, in [5], the viability at 168 h, 3 µM is more than 80%. The outcome in data set [6] was inactive.
For `NC(=O)C1CCCc2c1[nH]c1ccc(Cl)cc21` (centres undefined), the result in data set [7] was inactive. Also, the viability at 168 h, 10 µM in data set [8] was more than 80%.
`CC(C)N(CCCNC(=O)Nc1ccc(C(C)(C)C)cc1)C[C@H]1O[C@@H](n2cc(Br)c3c(N)ncnc32)[C@H](O)[C@@H]1O`: the result in data set [9] was inactive. Besides, the viability at 168 h, 2 µM in data set [10] was more than 80%.
For the compound `CCCc1cc(C)[nH]c(=O)c1CNC(=O)c1cc(-c2ccnc(N3CCN(C)CC3)c2)cc2c1cnn2C(C)C`, in data set [11], the outcome was inactive. Further, the viability at 168 h, 0.67 µM in [12] was more than 80%.
`CC(/C=C/C(=O)NO)=C\[C@@H](C)C(=O)c1ccc(N(C)C)cc1` [TRICHOSTATIN]: the result in data set [13] was inactive. In addition, the viability at 168 h, 0.001 µM in data set [14] was more than 80%.

For the origin of these results see ChEMBL document CHEMBL5674885, “HIV-1 Vpr counteracts HLTF-mediated restriction of HIV-1 infection in T cells” (Proc Natl Acad Sci U S A, 2019).
